Screens deposited in PubChem by several laboratories.
TLR4-MyD88 BLA – blocks binding of human TLR4 to MyD88; HeLa CL3-4 TLR4/MyD88 BLA complementation, FRET ratio; inhibition, % at 8.4 µM; hit rate 0.18% among 200,000; O00206+Q99836; in the data active = inhibition above about 25%
TLR9-MyD88 block – inhibitors of human TLR9-MyD88 binding. Q9NR96+Q99836. CHO BLA complementation TLR9-MyD88, CCF4 FRET ratio. inhibition, % at 4.98 µM. hit rate 0.21% among 340,000. AID 504734;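 active = inhibition above the mean over all tested compounds plus 3 SD, cut at about 21% in these data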
NOD2 RIPK2 PPI – blocks binding of human NOD2 to RIPK2; AID 624267; hit rate 0.38% among 360,000; inhibition, % at 4.98 µM; CHO BLA complementation NOD2-RIPK2, CCF4 ratio; in the data active = inhibition above about 21%
Target sequence (O43353 whole entry, looked up): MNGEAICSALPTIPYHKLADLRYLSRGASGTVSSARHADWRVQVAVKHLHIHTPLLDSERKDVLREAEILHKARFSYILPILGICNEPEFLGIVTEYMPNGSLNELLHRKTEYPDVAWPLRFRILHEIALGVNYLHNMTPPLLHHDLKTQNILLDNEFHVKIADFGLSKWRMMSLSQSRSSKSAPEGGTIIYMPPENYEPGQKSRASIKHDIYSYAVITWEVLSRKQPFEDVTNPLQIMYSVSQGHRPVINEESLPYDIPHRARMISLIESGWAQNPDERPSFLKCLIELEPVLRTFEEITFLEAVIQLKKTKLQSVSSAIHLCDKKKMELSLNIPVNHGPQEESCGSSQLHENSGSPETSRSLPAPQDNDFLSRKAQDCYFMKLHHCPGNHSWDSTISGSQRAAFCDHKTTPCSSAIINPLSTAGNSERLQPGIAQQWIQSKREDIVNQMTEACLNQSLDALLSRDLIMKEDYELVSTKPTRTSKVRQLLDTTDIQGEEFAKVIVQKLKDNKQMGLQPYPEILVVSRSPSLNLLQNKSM
MT1-MMP act inh – MT1-MMP (human) activation inhibition; GFP/RFP ratio change, % at 20 µM; P50281; hit rate 0.061% among 360,000; HT1080 RFP-PRO-GFP cells, GFP/RFP ratio fluorescence, overnight; percent of plate control window, DMSO zero;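 active = GFP/RFP ratio change of at least 30% with cell ATP level not reduced by more than half and red fluorescence within 50% of control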
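Test system: HT1080 RFP-PRO-GFP cells; Benchmarks: DMSO and RFP-L50D-GFP cell wells; Timing: cells overnight before dosing, compound overnight, 37 °C, 5% CO2; Compound: one 20 µM compound dose with 1% DMSO; Read-out: GFP/RFP fluorescence ratio.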
SKN-1 inh – inhibitors of C. elegans SKN-1; AID 624304; inhibition, % at 21.8 µM; C. elegans VP596 Pgst-4::GFP/RFP ratio, acrylamide-induced, 24 h; hit rate 0.49% among 360,000;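 active = interference check ratio from 0.5 to 1.5 plus GFP to RFP signal ratio inhibition reaching or exceeding a fixed threshold, cut at about 30% in these data, passing the limit was not always enough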
A number is an active result; 0 = inactive; - = no result shown. Shown are actives, neighbours in structure and some others; about 0.99% of the full set was active somewhere.

SMILES | TLR4-MyD88 BLA | TLR9-MyD88 block | NOD2 RIPK2 PPI | MT1-MMP act inh | SKN-1 inh
O=C(O)CCNc1cc2ccccc2cc1C(=O)O | 0 | 0 | 0 | 0 | 36
CC1CN(C)C(C)CC1OC(=O)C(c1ccccc1)c1ccccc1 (stereo not drawn) | - | - | 0 | 0 | 0
CCCC(C(=O)NC1CCCC1)N(CC1CCCO1)C(=O)CNS(=O)(=O)c1ccccc1 (stereo not drawn) | - | 0 | 0 | 0 | 0
CCCn1c(SCC(=O)c2ccc3c(c2)OCCO3)n[nH]c1=O | 0 | 0 | 0 | 0 | 43
O=C1CCC(C(=O)OCC(=O)N2N=C3/C(=C/c4ccccc4)CCCC3C2c2ccccc2)N1 (stereo not drawn) | 0 | 0 | 0 | 0 | 0
Cc1ccc(S(C)(=O)=O)cc1C(=O)OCC(=O)N1CCCC1=O | - | 0 | 0 | 0 | 0
COc1ccc(-c2cn3cc(Cl)ccc3n2)cc1OC | 0 | 0 | 0 | 0 | 0
CSc1ccc(S(=O)(=O)N2CCC(C(=O)Nc3ccccc3C(F)(F)F)CC2)cc1 | - | 0 | 0 | 0 | 42
CCOC(=O)c1c[nH]c(=S)n(-c2ccccc2)c1=O | - | 0 | 0 | 0 | 0
Cc1ccc(C)c(Cn2c3ccccc3c3cnn(CC(=O)NCc4ccccn4)c(=O)c32)c1 | - | 0 | 0 | 0 | 0
Cc1c(N=C2N=C(NC(=O)c3cccs3)c3ccccc32)c(=O)n(-c2ccccc2)n1C | 0 | 0 | 0 | 0 | 39
N/C(=N\OC(=O)c1cc(Cl)ccc1Cl)c1cccnc1 | 0 | 0 | 0 | 0 | 0
Clc1ccc(-n2nnc(-c3cccnc3)n2)cc1Cl | 0 | 0 | 0 | 0 | 59
COc1cc(/C=C/C(=O)OCC(=O)N2CCN(S(=O)(=O)c3ccc(C)cc3C)CC2)cc(Cl)c1OC | - | 0 | 0 | 0 | 0
CC1(C)CCC[C@]2(C)[C@H]3Cc4cc(O)ccc4O[C@]3(C)CC[C@@H]12 | - | 0 | 0 | 0 | 0
Fc1ccc(Nc2cccc3nccnc23)cc1 | 0 | 0 | 0 | 0 | 45
O=c1c2cc3c(cc2[nH]c(=S)n1Cc1ccco1)OCO3 | 0 | 0 | 0 | 0 | 40
CN(C(=O)C1Cc2c(-c3ccccc3Oc3ccccc3)ccnc2O1)c1ccccc1 (stereo not drawn) | - | - | 0 | 0 | 35
CCn1c(C)c(C2=CCN(S(=O)(=O)c3ccccc3)CC2)c2ccccc21 | 0 | 0 | 0 | 0 | 54
Cc1nonc1OC(C)CNc1ccc([N+](=O)[O-])cc1 (stereo not drawn) | 0 | 0 | 0 | 0 | 36
Brc1ccc(-c2cn3cccnc3n2)cc1 | 0 | 0 | 0 | 0 | 48.1
Cc1ccc(C2=NN(S(C)(=O)=O)C(c3ccc4c(c3)OCO4)C2)cc1 (stereo not drawn) | 0 | 0 | 0 | 0 | 38
COc1cccc(C(=O)NCC(=O)N2CCC3(CC2)NCCc2[nH]cnc23)c1 | - | 0 | 0 | 0 | 36
C[C@H]1CN([C@@H](C)CO)C(=O)c2cc(Br)cnc2O[C@@H]1CN(C)C(=O)Nc1ccc(C(F)(F)F)cc1 | - | 0 | 0 | 0 | 0
Cc1ccc(S(=O)(=O)N2CC=C(c3c(C)n(C)c4ccccc34)CC2)cc1 | 0 | 0 | 0 | 0 | 52
SMILES | TLR4-MyD88 BLA | TLR9-MyD88 block | NOD2 RIPK2 PPI | MT1-MMP act inh | SKN-1 inh
Cn1c(Cl)nc2ccccc21 | 0 | 0 | 0 | 0 | 0
COCOCCn1cc(CN2CCS(=O)(=O)N(Cc3ccc(-c4cccc(N(C)C)c4)cc3)C(C(C)C)C2=O)nn1 (stereo not drawn) | - | 0 | 0 | 0 | 36
CC1CCCN(C(=O)COC(=O)CNC(=O)c2ccc(Br)cc2)C1 (stereo not drawn) | - | 0 | 0 | 0 | 0
Cc1cccc(N/C=C/C(=O)c2cccs2)c1C | 0 | 0 | 0 | 0 | 44
COc1cc(NS(=O)(=O)c2ccc(Br)cc2)c(OC)cc1NC(=O)c1ccco1 | 0 | 0 | 0 | 0 | 48
CCOc1ccc(-n2cnc3sc(C)c(C)c3c2=O)cc1 | - | 0 | 0 | 0 | 0
Cc1ccc2sc(NC(=O)c3cccc(N4C(=O)CCC4=O)c3)nc2c1C | - | 0 | 0 | 0 | 37.5
COC(=O)c1nc(N)sc1-c1ccc(Cl)c(Cl)c1 | - | 0 | 0 | 0 | 0
Cc1ccc(NC(=O)CNC(=O)c2cccs2)cc1S(=O)(=O)Nc1ccc(Cl)cc1 | 0 | 0 | 0 | 0 | 41
Cc1c(CN2CCCC(C(=O)Nc3cccc(-n4cccn4)c3)C2)cnn1C (stereo not drawn) | - | 0 | 0 | 0 | 35.8
CCOC(=O)c1ccc(Nc2nnc(C(C)(C)C)c(=O)[nH]2)cc1 | 0 | 0 | 0 | - | 37
Cc1cccc(NC(=O)NCc2ccc3c(c2)cc(C)n3C)c1 | 0 | 0 | 0 | 0 | 49
O=C(/C(C=Nc1ccc(Br)cc1)=C(/O)c1ccco1)C(F)(F)F | 0 | 0 | 0 | 0 | 74
CN1CCN(/N=C/c2ccc(OCc3ccccc3)cc2)CC1 | - | 0 | 0 | 0 | 50
